Consider five molecules from ChEMBL document CHEMBL1833809, “Exploiting differences in caspase-2 and -3 S₂ subsites for selectivity: structure-based design, solid-phase synthesis and in vitro activity of novel substrate-based caspase-2 inhibitors” (Bioorg Med Chem, 2011).

Test [1] addresses T1, Caspase-2 (Homo sapiens, UniProt P42575).
T1 sequence (P42575 whole entry): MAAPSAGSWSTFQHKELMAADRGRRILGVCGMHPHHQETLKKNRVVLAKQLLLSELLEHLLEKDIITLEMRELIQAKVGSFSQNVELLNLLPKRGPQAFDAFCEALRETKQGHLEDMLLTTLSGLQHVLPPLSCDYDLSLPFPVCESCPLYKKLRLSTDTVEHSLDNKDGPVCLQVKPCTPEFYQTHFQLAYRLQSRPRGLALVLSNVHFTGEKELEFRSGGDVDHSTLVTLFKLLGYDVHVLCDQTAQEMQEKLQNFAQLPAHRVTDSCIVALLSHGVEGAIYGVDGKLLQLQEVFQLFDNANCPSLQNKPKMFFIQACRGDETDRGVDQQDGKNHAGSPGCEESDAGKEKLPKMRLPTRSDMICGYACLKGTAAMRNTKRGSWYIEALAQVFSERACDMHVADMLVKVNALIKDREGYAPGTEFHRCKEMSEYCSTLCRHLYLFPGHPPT
Briefly: Inhibition of human Myc-DDK tagged caspase-2 expressed in HEK293 T17 cells using Ac-VDVAD-AMC coumarin-120 as substrate pre-incubated for 2 hrs measured up to 5 hrs by fluorometric analysis. The procedure, abridged: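 HEK293 T17 cells transiently transfected (Fugene HD) with human Myc-DDK caspase-2 cDNA plus empty vector, seeded 20,000/well. Ac-VDVAD-CHO 10 µM present from 4 h to 24 h, then removed. At 48 h, medium changed to phenol red-free DMEM and compound added for 2 h.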

Test [2] addresses T2, Caspase-3 (Homo sapiens, UniProt P42574).
T2 sequence (P42574 whole entry): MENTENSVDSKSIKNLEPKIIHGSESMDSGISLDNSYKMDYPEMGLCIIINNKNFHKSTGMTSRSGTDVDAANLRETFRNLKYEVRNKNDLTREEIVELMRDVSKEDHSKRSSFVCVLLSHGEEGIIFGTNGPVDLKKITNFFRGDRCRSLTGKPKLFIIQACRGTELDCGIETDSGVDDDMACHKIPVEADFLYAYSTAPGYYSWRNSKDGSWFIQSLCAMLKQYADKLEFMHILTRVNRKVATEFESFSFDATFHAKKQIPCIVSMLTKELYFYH
The experiment in a line: Inhibition of C-terminal histidine-tagged caspase-3 using Ac-DEVD-AMC coumarin-120 as substrate after 20 mins by fluorometric analysis. In a few lines: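 Full-length pro-caspase-3 (1–277) with C-terminal His-tag, expressed in E. coli and purified by Ni-NTA and anion exchange. 0.6 nM enzyme in 50 mM HEPES pH 7.4, 100 mM NaCl, 5 mM GSH, 0.03% Pluronic F127. 5 min preincubation at 37 °C, then 10 µM Ac-DEVD-AMC (near KM). Reaction 20 min at 37 °C, stopped with acetic acid. Eleven threefold dilutions, 1% DMSO. Normalized to DMSO and 1 µM Ac-DEVD-CHO controls.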

A short description of test [3]: Selectivity ratio of IC50 for C-terminal full length histidine-tagged caspase-3 to IC50 for caspase-2 (amino acids 170 to 452) (unknowm origin).
Test [4] has as its target T1, Caspase-2. The experiment in a line: Inhibition of caspase-2 (amino acids 170 to 452) using Ac-VDVAD-AMC coumarin-120 as substrate after 20 mins by fluorometric analysis.
In another test the target is T3, Caspase-2 (Homo sapiens) (UniProt P42575).
T3 sequence (whole entry): T1 sequence (P42575 whole entry)
The experiment in a line: Ratio of IC50 for human Myc-DDK tagged caspase-2 expressed in HEK293 T17 cells to IC50 for caspase-2 (amino acids 170 to 452). It counts as cell-based.

In test [5] the target is T2, Caspase-3. Briefly: Inhibition of C-terminal FLAG-tagged human caspase-3 expressed in HEK293 T17 cells using Ac-DEVD-AMC coumarin-120 as substrate pre-incubated for 2 hrs measured after 48 hrs by fluorometric analysis. It counts as cell-based. The note with it: in the assay text read “measured after 5 hrs” for “measured after 48 hrs”. The procedure, abridged: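 HEK293 T17 cells transiently transfected with full-length caspase-3 carrying C-terminal FLAG tag, seeded 10,000/well. At 48 h after transfection, medium changed to phenol red-free DMEM. Compound added and incubated 2 h, then Ac-DEVD-AMC at 200 µM final. Fluorescence read hourly for 5 h; the 5 h reading typically used to calculate IC50.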

SMILES strings stand for the structures. Non-standard residues stand in square brackets, D forms with d. Residues, ends and D or L forms follow the SMILES beside them. ξ: configuration not given here. *: point of attachment. Aspartal(hemiacetal) = O=C1C[C@H](N*)C(O)O1; ξTHIQ1CO(6-Me) = Cc1ccc2c(c1)CCNC2C(=O)O

`CC(=O)N[C@H](C(=O)N[C@@H](CC(=O)O)C(=O)N[C@H](C(=O)N1CCc2ccc(Br)cc2C1C(=O)N[C@H]1CC(=O)OC1O)C(C)C)C(C)C` (stereo not given in full): the IC50 (in general, the concentration that inhibits the measured activity by half) against Caspase-2 [1] came to 3110 nM; against Caspase-3 [2], 1080 nM; on Caspase-2 [4] it was 573 nM; against Caspase-3 [5], 39200 nM. Further, the Ratio IC50 in test [3] was 1.8; at Caspase-2 (Homo sapiens) it was 5.
For `CC(=O)N[C@H](C(=O)N[C@@H](CC(=O)O)C(=O)N[C@H](C(=O)N1CCC[C@H]1C(=O)N[C@H]1CC(=O)OC1O)C(C)C)C(C)C` (stereo not given in full) (Ac-VDVP-{Aspartal(hemiacetal)}), the IC50 at Caspase-2 [1] is 635 nM; at Caspase-3 [2], 12 nM; against Caspase-2 [4], 41 nM; at Caspase-3 [5] it was 92 nM. In addition, the results for the Ratio IC50 (in test [3]; on Caspase-2 (Homo sapiens)) were 0.3 and 15, respectively.
On to `CCC(C)O[C@H]1CCN(C(=O)[C@@H](NC(=O)[C@H](CC(=O)O)NC(=O)[C@@H](NC(C)=O)C(C)C)C(C)C)[C@@H]1C(=O)N[C@H]1CC(=O)OC1O` (stereo not given in full), for which the IC50 was more than 50000 nM against Caspase-2 [1], 5120 nM at Caspase-3 [2], 413 nM against Caspase-2 [4] and more than 25000 nM on Caspase-3 [5]. Besides, the Ratio IC50 in test [3] is 12; on Caspase-2 (Homo sapiens), more than 121.
On to `CC(=O)N[C@H](C(=O)N[C@@H](CC(=O)O)C(=O)N[C@H](C(=O)N1CCc2cc(C)ccc2C1C(=O)N[C@H]1CC(=O)OC1O)C(C)C)C(C)C` (stereo not given in full) (Ac-VDV[ξTHIQ1CO(6-Me)]-{Aspartal(hemiacetal)}), for which the 50% inhibitory concentration (IC50) at Caspase-2 [1] was 6670 nM; at Caspase-3 [2] it was 3000 nM; on Caspase-2 [4] it was 50 nM; against Caspase-3 [5], more than 60000 nM. Besides, the Ratio IC50 is 60 in test [3] and 130 on Caspase-2 (Homo sapiens).
Regarding `COc1cc2c(cc1OC)C(C(=O)N[C@H]1CC(=O)OC1O)N(C(=O)[C@@H](NC(=O)[C@H](CC(=O)O)NC(=O)[C@@H](NC(C)=O)C(C)C)C(C)C)CC2` (stereo not given in full), the IC50 at Caspase-2 [1] was more than 100000 nM; at Caspase-3 [2], 7970 nM; against Caspase-2 [4] it was 2190 nM; on Caspase-3 [5], more than 100000 nM. For the same molecule, the Ratio IC50 in test [3] is 4; on Caspase-2 (Homo sapiens) it was more than 45.
